Source: PubChem BioAssay
SMARCA2 act – activators of SMARCA2 function | 370,000 compounds, 1% hits | MG213 cells, MMTV-luciferase reporter, dexamethasone, overnight | activation, % at 9.1 µM; in the data active means activation above about 7.8%;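 further: 0% = vehicle wells and 100% = reference activator wells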
Tb MetRS inh – Trypanosoma brucei MetRS inhibition | purified T. brucei MetRS, ATP depletion, Kinase-Glo luminescence | inhibition, % at 11.9 µM | 360,000 compounds, 0.4% hits | AID 624268;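 active means inhibition above a per-plate cutoff of the control wells' mean inhibition plus 3 SD, cut at about 5.5% in these data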;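 further: 0% = DMSO wells median and 100% = median of wells with control inhibitor compound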
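Test system: purified T. brucei MetRS enzyme. Also added: ATP, methionine and E. coli bulk tRNA substrates. Compound: 11.9 µM single point. Schedule: 15 min enzyme-compound preincubation, 2 h reaction, 10 min detection, 25 °C. Signal: luciferase luminescence of residual ATP, Kinase-Glo. Evaluation: percent inhibition versus plate control medians. Controls: DMSO wells, low control.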
AHR activator – activators of human aryl hydrocarbon receptor; AHR-responsive luciferase reporter cells, luminescence; P35869; activation, % at 5 µM; 320,000 compounds, 2.5% hits; AID 2796; in the data active means activation above about 47%;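 further: 0% = vehicle wells and 100% = reference agonist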
Target sequence (P35869 whole entry, looked up): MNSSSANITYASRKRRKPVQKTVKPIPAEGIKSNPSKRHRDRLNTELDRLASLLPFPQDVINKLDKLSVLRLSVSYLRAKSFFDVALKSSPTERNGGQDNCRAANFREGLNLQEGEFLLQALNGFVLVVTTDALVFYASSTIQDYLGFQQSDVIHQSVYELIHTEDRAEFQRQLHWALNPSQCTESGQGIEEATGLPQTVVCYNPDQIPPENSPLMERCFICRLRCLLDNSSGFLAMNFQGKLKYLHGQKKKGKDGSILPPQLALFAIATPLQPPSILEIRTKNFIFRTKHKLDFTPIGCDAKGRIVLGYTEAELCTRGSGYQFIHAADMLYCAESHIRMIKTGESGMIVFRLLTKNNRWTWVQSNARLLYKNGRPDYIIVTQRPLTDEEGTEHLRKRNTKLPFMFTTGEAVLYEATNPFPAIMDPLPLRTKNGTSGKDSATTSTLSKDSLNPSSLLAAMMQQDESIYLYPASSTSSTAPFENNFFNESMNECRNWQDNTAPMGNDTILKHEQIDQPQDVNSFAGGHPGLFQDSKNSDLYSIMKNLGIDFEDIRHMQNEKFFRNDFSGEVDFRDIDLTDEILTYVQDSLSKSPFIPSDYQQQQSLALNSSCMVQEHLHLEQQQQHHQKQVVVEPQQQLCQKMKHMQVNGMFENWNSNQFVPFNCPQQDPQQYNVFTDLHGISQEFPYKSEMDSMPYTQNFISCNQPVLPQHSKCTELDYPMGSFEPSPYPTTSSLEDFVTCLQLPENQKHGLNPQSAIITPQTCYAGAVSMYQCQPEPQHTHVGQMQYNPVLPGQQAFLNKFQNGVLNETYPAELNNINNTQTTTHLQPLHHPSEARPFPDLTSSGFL
Efflux pump inh – blocks antifungal efflux pumps in multiplex yeast assay. S. cerevisiae Candida pump triplex, Nile Red efflux. inhibition, % at 10 µM. 330,000 compounds, 0.44% hits. AID 485275;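 active means plate passing quality check with inhibition over a set limit, or well fluorescence over plate mean plus 4 SD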;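 further: Nile Red retained in pooled yeast measured as flow cytometry median fluorescence; 0% = buffer negative control and 100% = Enniatin B positive control; higher means more Nile Red kept so more efflux inhibition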
H9c2 TAG inh – reduces triacylglycerol accumulation in H9c2 cells | inhibition, % at 12.5 µM | 230,000 compounds, 0.66% hits | Nile Red lipid (TAG) fluorescence; cells loaded with 200 µM oleic acid;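 active means pattern-corrected inhibition of lipid staining of at least 50% with the nuclear-stain viability signal not falling by more than 50%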;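 further: 0% = DMSO wells and 100% = triacsin C control wells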
Cmpd fluor yeast – flagged as fluorescent in efflux inhibitor counter-screen | S. cerevisiae AD/pABC3, compound fluorescence, flow cytometry | shares compounds with Efflux pump inh | 1,700 compounds, 4% hits | fluorescence ratio to DMSO, % at 10 µM;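 active means fluorescence ratio to DMSO above its plate's cutoff, the plate mean ratio plus 5 SD, cut at about 210% in these data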;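 further: unstained yeast with no Nile Red so the signal is compound autofluorescence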
Mdr1 pump inh – blocks the Candida albicans Mdr1 efflux pump in yeast; shares compounds with Efflux pump inh; S. cerevisiae AD/CaMDR1, Nile Red efflux, flow cytometry; inhibition, % at 10 µM; 1,700 compounds, 1% hits; in the data active means inhibition above about 26%;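 further: 0% = DMSO vehicle and 100% = reference inhibitor; higher means more Nile Red retained so more efflux inhibition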
Cdr2 pump inh – blocks the Candida albicans Cdr2 efflux pump in yeast. Nile Red retention ratio vs DMSO, % at 10 µM. S. cerevisiae AD/CaCDR2, Nile Red retention, flow cytometry. shares compounds with Efflux pump inh. AID 588520. 1,700 compounds, 4% hits; in the data active means Nile Red retention ratio vs DMSO above about 190%;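 further: higher ratio means more blocking of Cdr2 efflux of the dye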
CaCdr1 efflux inh – blocks the Candida albicans Cdr1 efflux pump in yeast. 1,700 compounds, 1% hits. S. cerevisiae AD/CaCDR1, Nile Red efflux, flow cytometry. shares compounds with Efflux pump inh. inhibition, % at 10 µM;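 active means inhibition above the screen-wide mean plus twice its standard deviation, cut at about 32% in these data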
Numbers without * were called inactive; . = no result shown. A selection: hits, their analogues and other compounds. The true share with any hit is near 4.1%.

SMILES | SMARCA2 act | Tb MetRS inh | AHR activator | Efflux pump inh | H9c2 TAG inh | Cmpd fluor yeast | Mdr1 pump inh | Cdr2 pump inh | CaCdr1 efflux inh
O=[N+]([O-])c1cccc(/C=N/n2c(-c3cccnc3)n[nH]c2=S)c1 | -2 | 0 | 14 | 0 | . | . | . | . | .
O=C(COC(=O)c1ccc(Cl)nc1)Nc1c(Cl)cccc1C(F)(F)F | -2 | -1 | 4 | 0.5* | 6 | 92 | 0 | 89 | 0
COCC(=O)Nc1ccc(S(=O)(=O)Nc2onc(C)c2C)cc1 | -1 | 0 | . | . | -13 | . | . | . | .
CCC(C(=O)Nc1cc(F)ccc1F)n1nc(C)c2c(C)n(-c3ccc(C)cc3)nc2c1=O (stereo unspecified) | -2 | 0 | 3 | 5.0* | . | 83 | 0 | 98 | 0
Cc1ccccc1CNC(=O)CN1CCCc2ccccc21 | 3 | . | . | . | . | . | . | . | .
COc1ccccc1NC(=O)COC(=O)c1cc([N+](=O)[O-])ccc1N1CCCC1 | -4 | 0 | 2 | 0.9* | 9 | 100 | 0 | 97 | 0
CC(C)N(C)CCOC(=O)c1ccccc1Br | 5 | 0 | -1 | 13* | . | 131 | 2 | 163 | 2
CCCOP(=O)(c1ccc(N(C)C)cc1)C(Nc1ccccc1)c1ccc(N(C)C)cc1 (stereo unspecified) | -2 | 0 | 1 | 2.6* | . | 112 | 0 | 121 | 0
COc1ccccc1C(=O)COC(=O)c1ccccc1OCC(=O)Nc1ccc(SC(F)F)cc1 | -2 | 0 | 0 | 11* | . | 103 | 0 | 107 | 0
CC(C)(C)c1ccc(S(=O)(=O)N2CCCC(C(=O)NCCN3CCC(Cc4ccccc4)CC3)C2)cc1 (stereo unspecified) | -8 | . | . | . | . | . | . | . | .
COc1ccc(C(C)=O)cc1COc1ccc(F)cc1 | 1 | -1 | 13 | 0 | 8 | . | . | . | .
COc1cc(/C=N/Nc2nc(Nc3ccc(C)cc3)nc(-n3nc(C)cc3C)n2)cc(OC)c1OC | -1 | 0 | 33 | 0 | 7 | . | . | . | .
CC(C(=O)N1CCc2ccccc21)N1CCN(S(=O)(=O)c2ccc(C(F)(F)F)cc2)CC1 (stereo unspecified) | -5 | 0 | 4 | 0.7* | -10 | 106 | 0 | 116 | 0
O=C(Cc1ccc(Cl)cc1)NC(=S)Nc1ccccc1N1CCOCC1 | 6 | 0 | 12 | 1.4* | . | 112 | 0 | 102 | 0
CCOC(=O)c1ccccc1NC(=O)CSc1ccc(-c2cccnc2)nn1 | -3 | -1 | 0 | 1.5* | 4 | 87 | 0 | 91 | 0
O=C(CSc1nc2ccc(Nc3nc(N4CCOCC4)nc(N4CCOCC4)n3)cc2s1)Nc1ccccc1 | 1 | . | . | . | . | . | . | . | .
O=C(CCSc1nc(-c2ccco2)cc(C(F)(F)F)n1)N1CCN(c2ccccc2)CC1 | 0 | 0 | 10 | 0.5* | -30 | 105 | 0 | 106 | 0
C=CCC12C=C(OC)C(=O)C(C1=O)C(c1ccc(OC)cc1)C2C (stereo unspecified) | -2 | . | . | . | . | . | . | . | .
COc1ccc(CNC(=O)C(=O)NCC2OCCN2S(=O)(=O)c2ccc(C)cc2)cc1 (stereo unspecified) | 0 | 0 | -3 | 0 | 14 | 95 | 0 | 106 | 0
CC(C)(C)CN1C(N)=NC[C@@H]1Cc1ccc(O)cc1 | 0 | 0 | 1 | 0 | . | 104 | 0 | 112 | 0
CCOC(=O)C1=C(C)Nc2sc(C(=O)c3ccc(OC)cc3)c(N)c2C1c1ccc(C(=O)OC)cc1 (stereo unspecified) | -3 | 0 | 0 | 11* | . | 106 | 0 | 107 | 0
COc1ccc(/C=N/n2c(-c3n[nH]c4c3CCC4)n[nH]c2=S)c(OC)c1OC | -1 | -1 | 25 | 0 | -36 | . | . | . | .
O=C1/C(=C/c2ccccn2)SC(=S)N1Nc1ncc(C(F)(F)F)cc1Cl | -2 | 0 | . | . | -5 | 100 | 0 | 92 | 0
COC(=O)c1cc2c(c3c4cc(F)ccc4n(S(=O)(=O)c4cccc(C)c4)c13)C(=O)N(Cc1ccc(N(C)C)cc1)C2 | -4 | . | . | . | . | . | . | . | .
Cc1ccccc1-c1ccc2c(c1)[C@@H]1C[C@H]3[C@@H](CN1CC2)[C@H](C)ON3C | -5 | . | . | . | . | . | . | . | .
SMILES | SMARCA2 act | Tb MetRS inh | AHR activator | Efflux pump inh | H9c2 TAG inh | Cmpd fluor yeast | Mdr1 pump inh | Cdr2 pump inh | CaCdr1 efflux inh
COc1ccccc1N1CCN(C(=O)c2cc(-c3cccs3)on2)CC1 | 3 | -1 | 0 | 0.7* | . | 100 | 0 | 123 | 0
COc1ccc(C(C)=O)cc1CSc1nc2cc(C(=O)O)ccc2c(=O)n1Cc1ccccc1 | 0 | -1 | 0 | 5.8* | . | 98 | 0 | 108 | 0
COc1ccccc1CC(=O)Nc1ccc(-c2noc(COc3ccc(Cl)c(C)c3)n2)cc1 | 4 | 0 | 2 | 0 | . | . | . | . | .
COc1ccc(N2C(=O)CC(N3CCN(c4ccc(C(=O)c5cccnc5)cc4)CC3)C2=O)cc1 (stereo unspecified) | 0 | -1 | 5 | 9.8* | . | 96 | 0 | 96 | 0
COc1ccc(C(=O)NCc2ccc3c(c2)OCO3)cc1S(=O)(=O)N(C)Cc1ccccc1 | -2 | 0 | 14 | 7.6* | -8 | 99 | 0 | 99 | 0
COc1cccc(CN(CC(=O)NCC2CCCO2)C(=O)CCC(=O)Nc2cc(C)on2)c1 (stereo unspecified) | -2 | -1 | 0 | 0 | -5 | 124 | 0 | 110 | 0
CCOC(=O)[C@@]12CCCC=C1N(CCc1ccc(Cl)cc1)C(=O)[C@H]2CC(=O)N1CCN(C(=O)c2ccco2)CC1 | -3 | . | . | . | . | . | . | . | .
C=CCNC(=O)CN(C(=O)Cc1ccc(Cl)cc1)c1cccc(Br)c1 | 7 | . | . | . | . | . | . | . | .
Cc1ccc(-n2nc(C(=O)c3ccccc3)n3c(=O)c(Cc4ccccc4)nnc23)cc1 | -1 | 0 | 2 | 0 | . | . | . | . | .
COc1ccc(-c2nc(Cn3c(SCc4ccc(C)cc4)nc4ccncc43)c(C)o2)cc1OC | 1 | -1 | 13 | 0.4* | 5 | 103 | 0 | 102 | 0
O=C(CSc1nnc(-c2ccc(Cl)cc2)n1-c1ccccc1)Nc1ccc(Oc2ccccc2)cc1 | -4 | . | . | . | . | . | . | . | .
Cc1ccc(NC(=O)COc2ccc(N(C)S(=O)(=O)c3ccc(F)cc3)cc2)cc1 | -3 | 0 | 3 | 0.8* | -7 | 87 | 0 | 104 | 0
O[C@H]1C[C@H](c2ccc(Cl)cc2)N(CC2CCCCC2)C[C@@H]1n1cc(C2CC2)nn1 | -3 | -1 | . | . | 43 | . | . | . | .
Cc1cccc(CS(=O)(=O)Cc2ccc(C(=O)NCc3ccco3)o2)c1 | -3 | 0 | 0 | 13* | . | 109 | 0 | 101 | 0
N#C/C(=C/c1ccc(Br)s1)C(=O)NCCc1c[nH]c2ccccc12 | 0 | 0 | 35 | 5.5* | . | 111 | 0 | 91 | 0
O=[N+]([O-])c1cccc(NCCCN2CCC(C(O)(c3ccccc3)c3ccccc3)CC2)c1 | -4 | . | . | . | . | . | . | . | .
O=C(Nc1nc2ccc(Cl)cc2s1)c1ccco1 | -1 | -1 | 10 | 0 | 9 | . | . | . | .
